Values belong to the molecule of their own block, whether it stands above or below them. The source made the active and inactive calls. No cut-off for these calls is given here.
Tests used:
Shh Light II [1] = assay: Effect on Ptch1 expression in mouse Shh Light2 cells at 25 to 50 uM after 24 hrs by Western blot analysis; assay type: functional, cell-based
Mus musculus = species: Mus musculus; conditions: 0.5 to 50 uM
Shh Light II [2] = assay: Cytotoxicity against mouse Shh Light2 cells up to 150 uM after 40 hrs by MTT assay; assay type: cell-based
Procedure, shortened: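 MTT viability in Shh-LIGHT2 cells (NIH-3T3 clone with Gli-dependent firefly and constitutive Renilla luciferase reporters) after 40 h exposure to doses up to 150 μM, under the same conditions as the Hh reporter assay.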

Shh Light II [3] = assay: Effect on SuFu expression in mouse Shh Light2 cells at 25 to 50 uM after 24 hrs by Western blot analysis; assay type: functional, cell-based
Procedure, shortened: (§1)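 Shh-LIGHT2 cells treated 24 h, then SHH and SuFu protein levels assessed by western blotting.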

Shh Light II [4] = assay: Effect on SHH expression in mouse Shh Light2 cells at 25 to 50 uM after 24 hrs by Western blot analysis; assay type: functional, cell-based; procedure, shortened: as §1
[5] = target: T1, Zinc finger protein GLI1 (Homo sapiens) (UniProt P08151); assay: Inhibition of Shh-N-induced Gli1 (unknown origin) expressed in mouse Shh Light2 cells assessed as Gli1-mediated mediated transcription at 50 uM incubated for 30 hrs by firefly luciferase assay; assay type: cell-based
T1 sequence (whole entry): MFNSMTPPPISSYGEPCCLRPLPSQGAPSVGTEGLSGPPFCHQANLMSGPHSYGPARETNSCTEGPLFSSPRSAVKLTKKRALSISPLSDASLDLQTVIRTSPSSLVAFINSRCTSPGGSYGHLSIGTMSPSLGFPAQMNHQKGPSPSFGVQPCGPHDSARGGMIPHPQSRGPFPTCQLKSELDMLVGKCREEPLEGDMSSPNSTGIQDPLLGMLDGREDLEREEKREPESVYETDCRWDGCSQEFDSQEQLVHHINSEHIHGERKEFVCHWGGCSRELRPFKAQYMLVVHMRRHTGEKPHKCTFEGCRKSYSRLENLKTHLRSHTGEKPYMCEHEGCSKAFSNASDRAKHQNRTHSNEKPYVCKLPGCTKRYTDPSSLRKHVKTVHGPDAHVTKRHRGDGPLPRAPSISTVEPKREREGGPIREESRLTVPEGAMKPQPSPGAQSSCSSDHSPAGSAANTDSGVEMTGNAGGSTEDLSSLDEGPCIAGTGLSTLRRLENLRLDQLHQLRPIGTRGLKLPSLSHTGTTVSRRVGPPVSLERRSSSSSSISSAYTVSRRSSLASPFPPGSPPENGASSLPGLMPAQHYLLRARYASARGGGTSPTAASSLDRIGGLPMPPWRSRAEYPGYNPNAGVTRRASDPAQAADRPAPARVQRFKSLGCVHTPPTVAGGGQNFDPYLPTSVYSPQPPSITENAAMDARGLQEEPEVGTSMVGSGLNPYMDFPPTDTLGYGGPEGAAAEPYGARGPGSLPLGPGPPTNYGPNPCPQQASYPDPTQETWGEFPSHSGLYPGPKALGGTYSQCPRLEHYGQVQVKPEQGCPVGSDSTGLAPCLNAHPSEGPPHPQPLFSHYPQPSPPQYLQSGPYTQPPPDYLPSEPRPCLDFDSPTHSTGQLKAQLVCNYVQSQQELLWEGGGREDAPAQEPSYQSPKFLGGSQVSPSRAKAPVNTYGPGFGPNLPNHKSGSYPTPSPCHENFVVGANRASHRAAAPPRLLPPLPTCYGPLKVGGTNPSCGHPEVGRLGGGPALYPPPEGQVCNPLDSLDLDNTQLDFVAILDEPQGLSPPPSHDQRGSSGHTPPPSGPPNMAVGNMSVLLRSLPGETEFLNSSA
Procedure, shortened: (§2)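 Shh-LIGHT2 cells (NIH-3T3 clone stably carrying Gli-dependent firefly and constitutive Renilla luciferase) treated 30 h with graded compound concentrations in Shh-N conditioned medium; firefly luminescence read as percent inhibition versus Shh-N-stimulated DMSO control. Cyclopamine 10 µM positive control. Three independent experiments in triplicate, mean ± SD.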

[6] = target: T1, Zinc finger protein GLI1 (Homo sapiens); assay: Inhibition of Gli1 (unknown origin) expression in mouse Shh Light2 cells at 100 uM by Western blot analysis; assay type: cell-based
Procedure, shortened: (§3)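 Gli1 protein immunoblotted in Shh-N-stimulated Shh-LIGHT2 cells after treatment with varying doses or 100 µM compound; GAPDH loading control; Shh-N-stimulated DMSO-treated cells as control; cyclopamine 10 µM positive control.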

Shh Light II [7] = assay: Cell cycle arrest in mouse Shh Light2 cells assessed as accumulation at subG0 phase at 10 uM after 30 to 48 hrs by propidium iodide staining-based flow cytometry (reference value: 3.4%); assay type: functional
Shh Light II [8] = assay: Cell cycle arrest in mouse Shh Light2 cells assessed as accumulation at S phase at 10 uM after 30 to 48 hrs by propidium iodide staining-based flow cytometry (reference value: 3.6%); assay type: functional
Shh Light II [9] = assay: Cell cycle arrest in mouse Shh Light2 cells assessed as accumulation at G2/M phase at 10 uM after 30 to 48 hrs by propidium iodide staining-based flow cytometry (reference value: 6.7%); assay type: functional
Shh Light II [10] = assay: Cell cycle arrest in mouse Shh Light2 cells assessed as accumulation at G0/G1 phase at 10 uM after 30 to 48 hrs by propidium iodide staining-based flow cytometry (reference value: 86.2%); assay type: functional
Shh Light II [11] = assay: Cell cycle arrest in mouse Shh Light2 cells assessed as accumulation at G2/M phase at 30 uM after 30 to 48 hrs by propidium iodide staining-based flow cytometry (reference value: 6.7%); assay type: functional
[12] = target: T1, Zinc finger protein GLI1 (Homo sapiens); assay: Inhibition of Gli1 (unknown origin) expression in mouse Shh Light2 cells at 1 to 100 uM by Western blot analysis; assay type: cell-based; procedure, shortened: as §3
Shh Light II [13] = assay: Cell cycle arrest in mouse Shh Light2 cells assessed as accumulation at S phase at 100 uM after 30 to 48 hrs by propidium iodide staining-based flow cytometry (reference value: 3.6%); assay type: functional
Shh Light II [14] = assay: Cell cycle arrest in mouse Shh Light2 cells assessed as accumulation at S phase at 30 uM after 30 to 48 hrs by propidium iodide staining-based flow cytometry (reference value: 3.6%); assay type: functional
Shh Light II [15] = assay: Effect on Ptch1 expression in mouse Shh Light2 cells at 75 to 100 uM after 24 hrs by Western blot analysis; assay type: functional, cell-based
Shh Light II [16] = assay: Cell cycle arrest in mouse Shh Light2 cells assessed as accumulation at G0/G1 phase at 30 uM after 30 to 48 hrs by propidium iodide staining-based flow cytometry (reference value: 86.2%); assay type: functional
Shh Light II [17] = assay: Cell cycle arrest in mouse Shh Light2 cells assessed as accumulation at G2/M phase at 100 uM after 30 to 48 hrs by propidium iodide staining-based flow cytometry (reference value: 6.7%); assay type: functional
Shh Light II [18] = assay: Cell cycle arrest in mouse Shh Light2 cells assessed as accumulation at G0/G1 phase at 100 uM after 30 to 48 hrs by propidium iodide staining-based flow cytometry (reference value: 86.2%); assay type: functional
Shh Light II [19] = assay: Cell cycle arrest in mouse Shh Light2 cells assessed as accumulation at subG0 phase at 30 uM after 30 to 48 hrs by propidium iodide staining-based flow cytometry (reference value: 3.4%); assay type: functional
Shh Light II [20] = assay: Effect on SHH expression in mouse Shh Light2 cells at 75 to 100 uM after 24 hrs by Western blot analysis; assay type: functional, cell-based
Shh Light II [21] = assay: Effect on SuFu expression in mouse Shh Light2 cells at 75 to 100 uM after 24 hrs by Western blot analysis; assay type: functional, cell-based
Shh Light II [22] = assay: Cell cycle arrest in mouse Shh Light2 cells assessed as accumulation at subG0 phase at 100 uM after 30 to 48 hrs by propidium iodide staining-based flow cytometry (reference value: 3.4%); assay type: functional
Shh Light II [23] = assay: Effect on Smo expression in mouse Shh Light2 cells at 75 to 100 uM after 24 hrs by Western blot analysis; assay type: functional, cell-based
[24] = target: T1, Zinc finger protein GLI1 (Homo sapiens); assay: Inhibition of Shh-N-induced Gli1 (unknown origin) expressed in mouse Shh Light2 cells assessed as Gli1-mediated mediated transcription up to 50 uM incubated for 30 hrs by firefly luciferase assay; assay type: cell-based; procedure, shortened: as §2

- inhibition (Mus musculus): inactive
SMILES: NC(=O)C1CCCNN1 (configuration not stated)
- Activity (Shh Light II [1]): inactive
- Activity (Shh Light II [2]): Non-Toxic
- Activity (Shh Light II [3]): inactive
- Activity (Shh Light II [4]): inactive

- inhibition [5]: inactive
- inhibition [6]: inactive
SMILES: COC(=O)C1CCCCNN1 (configuration not stated)

- inhibition [5]: inactive
- inhibition [6]: inactive
SMILES: O=C(O)C1CCCCNN1 (configuration not stated)

SMILES: CC1=C2C[C@H]3[C@@H](CC=C4C[C@@H](O)CC[C@@]43C)[C@@H]2CC[C@]12O[C@@H]1C[C@H](C)CN[C@H]1[C@H]2C [CYCLOPAMINE]
- Activity (Shh Light II [7]): 3.2%
- Activity (Shh Light II [8]): 4.7%
- Activity (Shh Light II [9]): 7.7%
- Activity (Shh Light II [10]): 84.1%

- inhibition [5]: inactive
- inhibition [6]: inactive
SMILES: COC(=O)C1CCCNN1 (configuration not stated)

- inhibition [5]: < 50%
- inhibition [12]: Dose-dependent effect
SMILES: O=C(O)C1CCCNN1 (configuration not stated)
- Activity (Shh Light II [11]): 7.8%
- Activity (Shh Light II [2]): Non-Toxic
- Activity (Shh Light II [13]): 4.9%
- Activity (Shh Light II [14]): 4.4%
- Activity (Shh Light II [15]): inactive
- Activity (Shh Light II [16]): 82.9%
- Activity (Shh Light II [17]): 8.3%
- Activity (Shh Light II [18]): 81.3%
- Activity (Shh Light II [19]): 4.7%
- Activity (Shh Light II [20]): inactive
- Activity (Shh Light II [21]): inactive
- Activity (Shh Light II [22]): 5.2%
- Activity (Shh Light II [23]): inactive

- inhibition [24]: inactive
- inhibition [12]: inactive
SMILES: O=C(O)C1CCCCN1 (configuration not stated)

- inhibition (Mus musculus): inactive
SMILES: CN(C)C(=O)C1CCCNN1 (configuration not stated)
- Activity (Shh Light II [1]): inactive
- Activity (Shh Light II [2]): Non-Toxic
- Activity (Shh Light II [3]): inactive
- Activity (Shh Light II [4]): inactive

From ChEMBL document CHEMBL4431354, “Piperazic acid derivatives inhibit Gli1 in Hedgehog signaling pathway” (Bioorg Med Chem Lett, 2016)
